Measured values pooled from the literature.
Protocols differ between the studies behind these lines.
Target: Serine/threonine-protein kinase ULK2 (ULK2, Homo sapiens, UniProt Q8IYT8)
Residues used in one study (Q8IYT8 1-1036): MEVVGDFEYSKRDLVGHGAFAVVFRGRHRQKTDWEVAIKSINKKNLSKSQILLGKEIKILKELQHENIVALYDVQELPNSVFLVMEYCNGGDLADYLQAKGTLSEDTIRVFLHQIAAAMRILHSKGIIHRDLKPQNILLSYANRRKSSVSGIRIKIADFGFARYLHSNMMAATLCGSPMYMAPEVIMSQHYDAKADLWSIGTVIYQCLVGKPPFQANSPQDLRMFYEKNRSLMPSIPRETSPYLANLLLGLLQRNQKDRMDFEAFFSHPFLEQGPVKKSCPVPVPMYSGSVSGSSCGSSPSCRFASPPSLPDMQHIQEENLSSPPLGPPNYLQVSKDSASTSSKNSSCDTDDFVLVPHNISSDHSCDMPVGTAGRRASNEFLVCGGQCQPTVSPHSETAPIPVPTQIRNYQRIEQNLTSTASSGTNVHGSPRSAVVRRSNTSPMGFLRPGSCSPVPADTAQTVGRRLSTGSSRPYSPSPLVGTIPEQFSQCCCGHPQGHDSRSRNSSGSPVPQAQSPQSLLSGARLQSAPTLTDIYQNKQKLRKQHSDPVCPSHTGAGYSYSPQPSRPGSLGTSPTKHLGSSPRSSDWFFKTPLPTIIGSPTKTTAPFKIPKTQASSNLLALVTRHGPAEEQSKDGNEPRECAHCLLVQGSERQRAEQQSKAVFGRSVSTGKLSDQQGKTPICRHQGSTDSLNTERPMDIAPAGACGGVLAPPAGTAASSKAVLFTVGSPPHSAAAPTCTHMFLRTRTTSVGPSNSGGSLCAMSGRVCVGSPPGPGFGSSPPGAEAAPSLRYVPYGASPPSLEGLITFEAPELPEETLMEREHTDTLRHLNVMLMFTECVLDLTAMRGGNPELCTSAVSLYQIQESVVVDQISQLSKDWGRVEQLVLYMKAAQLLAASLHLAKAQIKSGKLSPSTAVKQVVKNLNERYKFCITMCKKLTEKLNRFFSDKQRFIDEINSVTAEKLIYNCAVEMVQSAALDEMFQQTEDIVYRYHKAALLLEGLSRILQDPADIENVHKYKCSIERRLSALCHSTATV

FC(F)(F)Oc1cccc(-c2cnc3ccc(-c4ccncc4)nn23)c1
remaining binding (binding; competition with immobilised ligand; 5 µM): 78%

COc1ccnn2ncc(-c3ccnc(N(C)C)n3)c12
remaining binding (binding; 1 µM): 100%

CCCOc1ccc([C@H]2[C@H](C(=O)O)[C@@H](c3ccc4c(c3)OCO4)CN2CC(=O)Nc2c(CC)cccc2CC)cc1
remaining binding (cell-free assay; competition with immobilised ligand; 1 µM): 55%

C[C@@H]1CN(c2ccc3ncc(-c4ccc5[nH]nc(C6CC6)c5c4)n3n2)C[C@H](C)O1
remaining binding (binding; competition with immobilised ligand; 0.5 µM): 91%

CN(c1nccc(-c2cnn3ncccc23)n1)C1CC1
remaining binding (binding; 1 µM): 100%

NS(=O)(=O)c1cc(NC(=O)C2(c3ccccc3Cl)CC2)ccc1Oc1cccc(Cl)c1
remaining binding (cell-free assay; competition with immobilised ligand; 1 µM): 100%

CNC(=O)[C@@H]1CC[C@@H](n2c(-c3ccc4cnccc4c3)nc3ccc(C(=O)NCc4cccc(C(N)=O)c4)cc32)C1
remaining binding (binding; competition with immobilised ligand; 1 µM): 100%

O=C(c1ccc(Nc2ncc(Cl)c(-c3cc4ccccc4s3)n2)cc1)N1CCC(N2CCCC2)CC1
remaining binding (binding; competition with immobilised ligand; 1 µM): 35%

COc1cnc(Nc2cccc(S(N)(=O)=O)c2)nc1N1CCN(c2ccccc2)CC1
remaining binding (binding; competition with immobilised ligand; 1 µM): 96%

CSc1cccnc1N1CCN(Cc2nc3ccccc3[nH]2)CC1
remaining binding (cell-free assay; competition with immobilised ligand; 1 µM): 94%

C[C@@H]1CCN(c2nccc(-c3cnn4ncccc34)n2)C1
remaining binding (binding; 1 µM): 69%

C=CC(=O)N1CCC(C(=O)NCC(=O)N2CCN(c3nc(-c4cnc(N)nc4C(F)F)nc(N4CCOCC4)n3)CC2)CC1
remaining binding (binding; competition with immobilised ligand; 1 µM): 96%

CCC(=O)N[C@H]1CC[C@@H](C(=O)N(C)c2ccc(-c3nc4ccccc4o3)cc2)C1
remaining binding (cell-free assay; competition with immobilised ligand; 1 µM): 75%

COc1ncc2cc3ccccc3nc2c1C#N
remaining binding (cell-free assay; competition with immobilised ligand; 5 µM): 100%

c1cncc(-c2cccc(Nc3nccc(NC4CCCCC4)n3)c2)c1
remaining binding (binding; competition with immobilised ligand; 10 µM): 80%

CNCc1ccccc1-c1csc([C@H](C)Nc2nc(C)nc3cc(OC)c(OC)cc23)c1
remaining binding (cell-free assay; competition with immobilised ligand; 1 µM): 100%

CC1CCCN1c1nccc(-c2cnn3ncccc23)n1 (stereo not shown)
remaining binding (binding; 1 µM): 74%

O=C1CCc2cc(Nc3cc(OC4CCOCC4)c([N+](=O)[O-])cc3Cl)ccc2N1
remaining binding (cell-free assay; competition with immobilised ligand; 1 µM): 99%

O=C(NCCCN1CCOCC1)c1ccc(Nc2ncc(Cl)c(-c3ccc(Cl)s3)n2)cc1
remaining binding (binding; competition with immobilised ligand; 1 µM): 24%

O=C(Nc1c[nH]nc1C(=O)NC1CCNCC1)c1cc(F)cc(F)c1
remaining binding (binding; competition with immobilised ligand; 1 µM): 99%

Cc1cnn2ncc(-c3ccnc(N(C)C)n3)c2c1
remaining binding (binding; 1 µM): 92%

O=C(NS(=O)(=O)c1ccc(NCC2CCOCC2)c([N+](=O)[O-])c1)c1ccc(N2CCN(Cc3ccc(C(F)(F)F)cc3-c3ccc(Cl)cc3)CC2)cc1Oc1cnc2[nH]ccc2c1
remaining binding (cell-free assay; competition with immobilised ligand; 1 µM): 100%

Cc1cnc(Nc2ccc(C(=O)N3CCC(N4CCCC4)CC3)cc2)nc1-c1cc2ccccc2s1
remaining binding (binding; competition with immobilised ligand; 1 µM): 12%

COCCOc1nc(-c2ccc(Cl)nc2)nc2c1CN(C(=O)c1ncn3ccccc13)CC2
remaining binding (cell-free assay; competition with immobilised ligand; 0.1 µM): 100%

F[C@@H]1CCN(c2nccc(-c3cnn4ncccc34)n2)C1
remaining binding (binding; 1 µM): 100%
